STAT3 inh: STAT3 signaling inhibition; U3A cells, IL-6 STAT3-luciferase reporter, luminescence; host cell line lacks STAT1; inhibition, % at 5.5 µM; 190,000 tested, 0.89% active; AID 862;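 active = inhibition above the mean inhibition across all screened compounds plus 3 SD, cut at about 44% in these data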;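 also: 0% = DMSO only wells and 100% = 100 µM nifuroxazide control wells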
Hep lipid drop: hepatic lipid droplet formation modulation; AML12 mouse hepatocytes, oleate lipid droplets, BODIPY imaging; inhibition, % at 6.5 µM; 240,000 tested, 0.4% active; AID 1656;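 active = lipid droplet intensity inhibited by at least 50%, with more than 500 cells counted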
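Assay system: AML12 hepatocytes (mouse); Probe or stimulus: oleic acid at 100 µM to induce lipid droplet formation; Dosing: compound at 6.5 µM only; Schedule: compound with oleate, overnight; Detection: fluorescence imaging, 20x objective, two fields per well; Measure: % inhibition of lipid droplet signal.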
Platelet DG rel: modulates dense granule release in human platelets; 300,000 tested, 0.22% active; inhibition, %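 (compounds screened at 7.5 µM in platelet-rich plasma)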; AID 1663; human platelet-rich plasma, SFLLRN dense granule ATP release, luminescence;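 active = mean replicate score, as percent of positive control, at or above 50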
PPC-1+TRAIL kill: PPC-1 cancer cell killing with TRAIL present; cell killing (% activity), % at 4 µM or 5 µM; PPC-1 cells + TRAIL, ATPLite viability luminescence; AID 1443; 220,000 tested, 0.41% active;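 active = cell killing above 50% in the first pass at 4 µM, then a duplicate retest at 5 µM averaging 50% or more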;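 also: plate controls were cells with TRAIL plus DMSO for no effect and medium-only wells lacking cells for full effect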
TAG inh: inhibitors of triacylglycerol accumulation; H9c2 cells, Nile Red lipid (TAG) fluorescence; cells loaded with 200 µM oleic acid; inhibition, % at 12.5 µM; 230,000 tested, 0.66% active;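 active = pattern-corrected inhibition of lipid staining of at least 50% with the nuclear-stain viability signal not falling by more than 50%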;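 also: 0% = DMSO wells and 100% = triacsin C control wells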
STAT1 blocker: inhibitors of IFN-gamma induced STAT1 signaling; NIH 3T3 STAT1-luciferase reporter, luminescence; inhibition, % at 5.5 µM; 200,000 tested, 0.35% active;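 active = inhibition above a set limit, the mean inhibition across all tested compounds plus 3 SD, cut at about 34% in these data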;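 also: 0% = IFN-gamma with DMSO and 100% = IFN-gamma with 300 µM nifuroxazide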
Lipid drop inh: hepatic lipid droplet formation inhibition, confirmed | 870 tested, 65% active | shares compounds with Hep lipid drop | AML12 mouse hepatocytes, BODIPY lipid droplet imaging; droplets induced with 100 µM oleic acid | inhibition, % at 5.2 µM | AID 463183;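 active = inhibition of lipid droplet metric at least 50%, with more than 300 cells in each of four replicates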;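 also: plate controls were DMSO with oleic acid for no effect and 5 µM Triacsin-C for full effect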
AML12 cytotox: counter-screen for cytotoxicity in AML12 mouse hepatocytes. DAPI nuclear morphology cytotoxicity imaging; stronger effect = higher value; cells fed 100 µM oleate overnight. z-score at 5 µM. shares compounds with Hep lipid drop. 870 tested, 3% active; in the data active = z-score above about 6.3;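 also: compound exposure lasted overnight at 37 °C before fixation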
AML12 tox ATP: AML12 hepatocyte cytotoxicity, confirmed. shares compounds with Hep lipid drop. AML12 mouse hepatocyte viability, ATP luminescence; cells loaded with 100 µM oleic acid. cytotoxicity, % at 50 µM. 530 tested, under 10 active. AID 463219;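 active = cytotoxicity above 50% in each of four replicates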;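 also: compound exposure lasted overnight at 37 °C before the ATP read; 0% = DMSO-treated cells and 100% = wells with no cells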
Active calls of the source: *. In the library only some 1.5% were active in any assay of this set; here they are far more common.

`CCOC(=O)[C@@H]1[C@H]2COc3ccc(Br)cc3[C@@H]2N2C(=O)N(c3ccc(F)cc3)C(=O)[C@@]12C` gave TAG inh 22.
Screening COc1cc(CNC(=O)c2cc3ccccc3oc2=O)cc(OC)c1OC returned Platelet DG rel 4 and TAG inh 2.
CC1CC(C)CN(C(=O)c2ccc3c(c2NCCO)C(=O)c2ccccc2C3=O)C1 (stereo unspecified) was read as STAT3 inh 8, Hep lipid drop 91*, Platelet DG rel 7, PPC-1+TRAIL kill -14, TAG inh 127*, STAT1 blocker 8, Lipid drop inh 115*, AML12 cytotox -0.98 and AML12 tox ATP 37.
CCOC(=O)C(NC(=O)c1ccccc1)(OCc1ccccc1)C(F)(F)F (stereo unspecified) was read as STAT3 inh 2, Hep lipid drop 54*, Platelet DG rel 1, PPC-1+TRAIL kill 36, STAT1 blocker 4, Lipid drop inh 66*, AML12 cytotox -0.86 and AML12 tox ATP 15.
For Cc1sc(NC(=O)Cc2ccc3c(c2)OCO3)nc1-c1ccc2c(c1)CCN2C(=O)c1ccc(F)cc1 the results were STAT3 inh 12, Hep lipid drop 34, Platelet DG rel -4, PPC-1+TRAIL kill -19 and STAT1 blocker 1.
For COc1cc2c(cc1OC)CN(C(=S)Nc1ccccc1)CC2 the results were STAT3 inh 16, Platelet DG rel 1, PPC-1+TRAIL kill 22 and STAT1 blocker -1.
For CCCCCC(=O)N(O)C1CC(=O)N(c2ccccc2)C1=O (stereo unspecified) the results were STAT3 inh 16, Platelet DG rel -4, PPC-1+TRAIL kill -1, TAG inh -11 and STAT1 blocker 33.
Screening O=C(NC1CCCc2c1cnn2-c1cc(F)cc(F)c1)c1ccccn1 (stereo unspecified) returned Hep lipid drop 64*, Platelet DG rel 4, TAG inh 9, Lipid drop inh 100*, AML12 cytotox 0.75 and AML12 tox ATP 12.
`O=[N+]([O-])c1sccc1CS(=O)(=O)c1ccccc1` gave Hep lipid drop 71*, Platelet DG rel -6, PPC-1+TRAIL kill 16, TAG inh 9, Lipid drop inh 29 and AML12 cytotox -0.14.
For CCc1ccc(NC(=O)CCC(=O)N2CCSc3ccccc32)cc1 the results were Hep lipid drop -6 and Platelet DG rel -4.
Screening O=C/C=C/c1c(-c2ccccc2)cc2oc3ccccc3cc1-2 returned Hep lipid drop 70*, Platelet DG rel 1, Lipid drop inh 23 and AML12 cytotox 0.6.
`COc1ccc(CNC(=O)CN2C(=O)NC(C)(c3cccc4ccccc34)C2=O)cc1OC` (stereo unspecified) gave Hep lipid drop 78*, Platelet DG rel 1, Lipid drop inh 105*, AML12 cytotox -0.25 and AML12 tox ATP 14.
Screening Cc1ccc(-c2cc(NC(=O)CCl)n(-c3ccccc3)n2)cc1 returned STAT3 inh 24, Hep lipid drop 11, Platelet DG rel -1, PPC-1+TRAIL kill 36, TAG inh -17 and STAT1 blocker 0.
`CCOC(=O)C(NC(=O)NCc1ccccc1)(OCC)C(F)(F)F` (stereo unspecified) gave STAT3 inh 0, Hep lipid drop -1, Platelet DG rel 6, PPC-1+TRAIL kill 16 and STAT1 blocker -2.
Screening CCCN1C(=O)/C(=C\C=C2\N(CC)c3ccccc3C2(C)C)SC1=S returned STAT3 inh 6, Hep lipid drop 111*, Platelet DG rel 5, PPC-1+TRAIL kill 16, TAG inh -251, STAT1 blocker 9, Lipid drop inh 115*, AML12 cytotox 0.19 and AML12 tox ATP 8.
Cn1c(COc2ccccc2)nnc1SCC(=O)NCc1ccccc1 was read as STAT3 inh -5, Platelet DG rel 2, PPC-1+TRAIL kill 10 and STAT1 blocker 0.
Screening CC(C)(C)NC(=O)CSc1nc2ccc(Nc3nc(N4CCOCC4)nc(N4CCOCC4)n3)cc2s1 returned STAT3 inh 1, Hep lipid drop 53*, Platelet DG rel 13, PPC-1+TRAIL kill 27, STAT1 blocker -5, Lipid drop inh 89*, AML12 cytotox 0.59 and AML12 tox ATP -2.
CCOC(=O)c1ccc(NC(=O)CN(Cc2ccc(Cl)cc2)S(C)(=O)=O)cc1 was read as STAT3 inh 13, Hep lipid drop 50*, Platelet DG rel 0, PPC-1+TRAIL kill 12, STAT1 blocker 7, Lipid drop inh 76*, AML12 cytotox -0.59 and AML12 tox ATP 2.
`CCOc1ccc(CCNC(=O)CS(=O)Cc2nc(-c3ccc(OC)cc3)oc2C)cc1OCC` (stereo unspecified) gave Hep lipid drop 76*, Platelet DG rel -3, Lipid drop inh 81*, AML12 cytotox -0.47 and AML12 tox ATP 11.
`CCOC(=O)CCCCCC(=O)Nc1ccc2c(c1)C(=O)N([C@H](C)CO)C[C@H](C)[C@@H](CN(C)C(=O)Nc1ccccc1)OCCCC[C@@H](C)O2` gave TAG inh -17.
Screening CC(=O)c1cccc(NC(=O)c2cccc(S(=O)(=O)N3CCOCC3)c2)c1 returned Platelet DG rel -1.
`CCOc1ccc2c(c1)-c1c(ssc1=S)C(C)(C)N2C(=O)c1ccco1` gave STAT3 inh -4, Hep lipid drop 75*, Platelet DG rel 1, PPC-1+TRAIL kill 2, STAT1 blocker -8, Lipid drop inh 90* and AML12 cytotox 21*.
CC(=O)c1c(C)oc2c1C(=O)c1ccccc1C2=O was read as STAT3 inh 25, Hep lipid drop 2, Platelet DG rel 2, PPC-1+TRAIL kill 8 and STAT1 blocker -3.
CCOc1ccc(C(C)=O)cc1CSC(=N)N was read as STAT3 inh 16, Hep lipid drop -10, Platelet DG rel 1, PPC-1+TRAIL kill 14, TAG inh -8 and STAT1 blocker 20.
Screening C[C@@H]1CN([C@H](C)CO)C(=O)CCCn2nncc2CO[C@H]1CN(C)S(=O)(=O)c1ccc(C#N)cc1 returned TAG inh -3.
O=C(NCCc1ccccc1)c1ccc2c(c1)S(=O)(=O)c1cc(Cl)ccc1C2=O was read as TAG inh -16.
`c1ccc(Oc2cccc(CN3CCCCC3)c2)cc1` gave STAT3 inh 3, Hep lipid drop 56*, Platelet DG rel -5, PPC-1+TRAIL kill 17, STAT1 blocker -1, Lipid drop inh -4 and AML12 cytotox 0.1.
CC(C)Nc1ncnc2c1ncn2[C@H]1CN(Cc2cccs2)C[C@@H](CO)O1 was read as TAG inh 4.
Screening Cc1nc(NC(=O)C2CC2)sc1C(=O)N(C)C returned STAT3 inh 1, Hep lipid drop 70*, Platelet DG rel -1, PPC-1+TRAIL kill 6, STAT1 blocker -2, Lipid drop inh -17 and AML12 cytotox -0.32.
`NC(=S)NN=C1CSSC1` gave TAG inh 33.
For CC1(C)Oc2ccc3ccc(=O)oc3c2/C(=C/Nc2ccc(O)cc2)C1=O the results were STAT3 inh 28, Hep lipid drop 56*, Platelet DG rel 2, PPC-1+TRAIL kill 13, TAG inh 30, STAT1 blocker -5, Lipid drop inh 94*, AML12 cytotox -0.42 and AML12 tox ATP -12.

Assay outcomes deposited in PubChem by several laboratories.
